Measurements from ChEMBL document CHEMBL3244005, “Troponoids. 3. Synthesis and antiallergy activity of N-troponyloxamic acid esters” (J Med Chem, 1979).

Tests used:
Rattus norvegicus [1] = test: Antiallergic activity in Sprague-Dawley CD rat assessed as inhibition of passive anaphylaxis-induced hind paw edema at 30 mg/kg, po relative to control; assay type: functional; details: for inhibition in vivo at 30 mg/kg: Rattus norvegicus, Sprague-Dawley CD, po
In short: (§1)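 Passive anaphylaxis (reaginic antibody) induced in rat hind paw: serum with reaginic antibody injected into left hind paw; antigen given intravenously 24 h later. Paw volume measured by mercury displacement; activity read as inhibition of paw edema versus controls. Test compounds given ip or po. Inhibition of 35% or more considered significant by Student's t test (p < 0.05).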

Rattus norvegicus [2] = test: Antiallergic activity in Sprague-Dawley CD rat assessed as inhibition of passive anaphylaxis-induced hind paw edema at 3 mg/kg, po relative to control; assay type: functional; in short: as §1
Rattus norvegicus [3] = test: Antiallergic activity in Sprague-Dawley CD rat assessed as inhibition of passive anaphylaxis-induced hind paw edema at 100 mg/kg, po relative to control; assay type: functional; details: for inhibition in vivo at 100 mg/kg: Rattus norvegicus, Sprague-Dawley CD, po; in short: as §1
Rattus norvegicus [4] = test: Antiallergic activity in Sprague-Dawley CD rat passive anaphylaxis model assessed as hind paw edema volume at 10 mg/kg, po relative to control; assay type: functional; in short: as §1
Rattus norvegicus [5] = test: Antiallergic activity in Sprague-Dawley CD rat passive anaphylaxis model assessed as hind paw edema volume at 30 mg/kg, po relative to control; assay type: functional; in short: as §1
Rattus norvegicus [6] = test: Antiallergic activity in Sprague-Dawley CD rat passive anaphylaxis model assessed as hind paw edema volume at 3 mg/kg, po relative to control; assay type: functional; in short: as §1
Rattus norvegicus [7] = test: Antiallergic activity in Sprague-Dawley CD rat assessed as inhibition of passive anaphylaxis-induced hind paw edema at 10 mg/kg, po relative to control; assay type: functional; in short: as §1
Serum = test: Drug metabolism in serum of Sprague-Dawley CD rat passive anaphylaxis model at 0.23 mmol/kg, iv; assay type: ADME, cell-free
In short: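 Rats given an iv bolus of 0.23 mmol/kg. Serum separated by centrifugation and stored frozen. Drug-derived material in serum quantified over time by UV measurement of 2-aminotropone. For 14C-labelled ester (label in ethyl group or oxalyl carbonyls), radioactivity counted in 0.2 mL serum after tissue-solubiliser digestion and scintillation fluid addition.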

Rattus norvegicus [8] = test: Antiallergic activity in Sprague-Dawley CD rat assessed as inhibition of passive anaphylaxis-induced hind paw edema at 30 mg/kg, ip relative to control; assay type: functional; details: Rattus norvegicus, Sprague-Dawley CD, ip, route intraperitoneal; in short: as §1
Rattus norvegicus [9] = test: Antiallergic activity in Sprague-Dawley CD rat assessed as inhibition of passive anaphylaxis-induced hind paw edema at 10 mg/kg, ip relative to control; assay type: functional; details: Rattus norvegicus, Sprague-Dawley CD, ip, route intraperitoneal; in short: as §1
Cavia porcellus = species: Cavia porcellus; test: Stimulation of guinea pig lung adenylate cyclase activity at 1 x 10^-4 M after 15 mins relative to control
[10] = Inhibition of guinea pig lung PDE assessed as cyclic AMP level; set-up: species or system Cavia porcellus
In short: (§2)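 PDE from beef heart or guinea pig lung assayed by earlier-described methods; protein measured by Lowry method. IC50 taken from a plot of percent inhibition vs log inhibitor concentration, as the concentration giving 50% reduction in reaction velocity relative to uninhibited controls.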

[11] = Inhibition of beef heart PDE assessed as cyclic AMP level; set-up: species or system Bos taurus; in short: as §2
Rattus norvegicus [12] = test: Antiallergic activity in Sprague-Dawley CD rat assessed as inhibition of passive anaphylaxis-induced hind paw edema at 3 mg/kg, ip relative to control; assay type: functional; set-up: Activity: scale not given: the % may be the effect or the level left; details: route intraperitoneal; in short: as §1
Rattus norvegicus [13] = test: Antiallergic activity in Sprague-Dawley CD rat passive anaphylaxis model assessed as hind paw edema volume at 10 mg/kg, ip relative to control; assay type: functional; details: route intraperitoneal; in short: as §1
Rattus norvegicus [14] = test: Drug metabolism in po dosed Sprague-Dawley CD rat passive anaphylaxis model assessed as 2-aminotropone level; assay type: ADME, organism-based; details: in vivo
Rattus norvegicus [15] = test: Antiallergic activity in Sprague-Dawley CD rat passive anaphylaxis model assessed as hind paw edema volume at 3 mg/kg, ip relative to control; assay type: functional; details: route intraperitoneal; in short: as §1

| Compound | inhibition in vivo at 30 mg/kg (Rattus norvegicus [8]) [%] | inhibition in vivo at 100 mg/kg (Rattus norvegicus [3]) [%] | inhibition in vivo at 30 mg/kg (Rattus norvegicus [1]) [%] | inhibition in vivo at 10 mg/kg (Rattus norvegicus [9]) [%] | other results |
| --- | --- | --- | --- | --- | --- |
| NC(CO)(CO)CO.O=C(O)C(=O)Nc1cccccc1=O |  |  |  |  | inhibition (INH) (Rattus norvegicus [1]): 32%; inhibition (INH) (Rattus norvegicus [2]): 13%; inhibition (INH) (Rattus norvegicus [3]): 73%; Activity (Rattus norvegicus [4]): 0.88 mL; Activity (Rattus norvegicus [5]): 0.64 mL; Activity (Rattus norvegicus [6]): 0.83 mL; inhibition (INH) (Rattus norvegicus [7]): 7% |
| Nc1cccccc1=O |  |  |  |  | Drug metabolism (Serum): metabolite_detected |
| CCOC(=O)C(=O)Nc1ccccc(Oc2ccccc2)c1=O | 16 | 9 |  |  |  |
| CCOC(=O)C(=O)Nc1ccccc(Br)c1=O | 52 | 0 |  |  |  |
| CC(C)OC(=O)C(=O)Nc1cccccc1=O | 96 | 72 | 63 | 76 |  |
| CCOC(=O)C(=O)Nc1cc(OC)cccc1=O | 8 | 53 | 31 |  |  |
| O=C(O)C(=O)Nc1cccccc1=O [listing 1 of 2 here] |  |  |  |  | Activity (Cavia porcellus): 2% |
| CCOC(=O)COC(=O)C(=O)Nc1cccccc1=O |  | 64 | 31 | 69 |  |
| Cn1c(=O)c2nc[nH]c2n(C)c1=O [THEOPHYLLINE] |  |  |  |  | IC50 [10]: 1480 µM; IC50 [11]: 515 µM |
| CCOC(=O)C(=O)Nc1ccccc(C)c1=O | 60 | 34 | 6 | 40 |  |
| CCOC(=O)C(=O)Nc1ccc(NC(=O)C(=O)OCC)c(=O)cc1 | 84 | 76 | 61 | 93 |  |
| NNC(=O)C(=O)Nc1cccccc1=O | 78 | 78 | 41 | 64 |  |
| CCOC(=O)C(=O)Nc1cccc(OC)cc1=O | 67 | 48 | 45 | 73 |  |
| CCOC(=O)C(=O)Nc1c(C)ccccc1=O | 47 | 37 | 4 |  |  |
| CCOC(=O)C(=O)Nc1ccccc(O)c1=O | 61 | 0 |  | 5 |  |
| CCOC(=O)C(=O)Nc1ccccc(N(C)S(=O)(=O)c2ccc(C)cc2)c1=O | 32 | 0 | 3 |  |  |
| O=C(O)C(=O)Nc1cccccc1=O [listing 2 of 2 here] | 77 | 62 |  | 89 | Activity (Rattus norvegicus [12]): 35%; Activity (Rattus norvegicus [13]): 0.12 mL; Drug metabolism (Rattus norvegicus [14]): metabolite_detected; inhibition (INH) (Rattus norvegicus [1]): 38%; Activity (Rattus norvegicus [4]): 1.11 mL; Activity (Rattus norvegicus [5]): 0.88 mL; inhibition (INH) (Rattus norvegicus [7]): 38%; Activity (Rattus norvegicus [15]): 0.75 mL; IC50 [11]: 4330 µM |
